Source: publication PMC4430358 (Bioorganic & medicinal chemistry letters, 2015)
“Also recorded” adds a separate entry of the source. Blank lines part the entries; values can stand above or below the compound they belong to.

What was measured:
[1] = test system: GROα-mediated intracellular calcium release in isolated human PMNs; assay: Inhibition of GROα-mediated intracellular calcium release in isolated human PMNs; format: cell-based; settings: for activity in the PMN assay: compared to compound 5; for fold drop in activity relative to compound 5: PMN calcium release assay
Rat pharmacokinetics = format: in vivo; settings: 1 mg/kg oral gavage in neat Labrasol; for plasma levels after oral gavage: LLOQ approximately 20 nM
[2] = Solubility in aqueous systems; format: physicochemical
CXCR2 = biological target: T1, CXCR2 (Homo sapiens, UniProt P25025); assay: PathHunter β-arrestin assay; format: cell-based
T1 sequence (P25025 1-360): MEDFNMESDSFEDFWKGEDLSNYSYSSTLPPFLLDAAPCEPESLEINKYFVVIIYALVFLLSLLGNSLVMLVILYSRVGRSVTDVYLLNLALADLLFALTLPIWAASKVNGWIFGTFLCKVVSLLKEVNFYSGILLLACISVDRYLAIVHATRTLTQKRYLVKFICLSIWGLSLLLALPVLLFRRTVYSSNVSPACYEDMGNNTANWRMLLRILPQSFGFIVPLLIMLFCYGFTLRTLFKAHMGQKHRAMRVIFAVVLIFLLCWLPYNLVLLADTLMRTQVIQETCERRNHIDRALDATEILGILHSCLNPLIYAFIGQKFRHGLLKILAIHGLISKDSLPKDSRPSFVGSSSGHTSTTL

[3] = Metabolic stability in rat liver microsomes; format: in vitro ADME
Outline: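 Test compound at 1 μM incubated with isolated rat liver microsomes for 60 min at 37 °C. Samples analysed by LC-MS at 0 and 60 min. Result expressed as percent parent remaining at 60 min.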

[4] = Metabolic stability in monkey liver microsomes; format: in vitro ADME; settings: Microsome stability (% remaining @ 60 min) monkey, 37°C, LC-MS
Sprague-Dawley rats = assay: Ozone rat model of pulmonary inflammation; format: in vivo; settings: 1 mg/kg IV at t = 0, 5 and 9 h; 1 ppm ozone 4 h; BALF at 24 h
Outline: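 Sprague-Dawley rats, n = 4 per cohort, given IV vehicle (negative and positive groups) or test compound at 1 mg/kg at t = 0. They were then exposed to air (negative) or 1 ppm ozone for 4 h and redosed at 5 and 9 h. At 24 h rats were sacrificed and BALF collected. Cells were spun down, Wright-Giemsa stained and counted. BALF protein was measured by Bradford assay.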

healthy subjects = settings: clinical evaluation; cited from earlier work

Compound: COc1cc(CSc2ccc(C(=O)Nc3ccc(F)cc3)cn2)c(B(O)O)cc1OC [Compound 12]
- activity in the PMN assay [1]: complete lack of activity

Compound: COc1ccc(B(O)O)c(CSc2ccc(C(=O)Nc3ccc(F)cc3)cn2)c1 [Compound 14]
- fold drop in activity relative to compound 5 [1]: 2 fold

Compound: O=C(Nc1ccc(F)cc1)c1ccc(SCc2cccc(B(O)O)c2)nc1 [Compound 8]
- fold drop in activity relative to compound 5 [1]: 30 fold

- Rat PK AUC Oral (Rat pharmacokinetics): <LLOQ
- plasma levels after oral gavage (Rat pharmacokinetics): < 20 nM
- solubility in aqueous systems [2]: insolubility in aqueous systems
Compound: O=C(Nc1ccc(F)cc1)c1ccc(SCc2ccccc2B(O)O)nc1 [Compound 5]

Compound: O=C(Nc1ccc(F)cc1)c1ccc(SCc2cc3c(cc2B(O)O)OCO3)nc1 [Compound 13]
- activity in the PMN assay [1]: complete lack of activity

Compound: O=C(Nc1ccc(F)cc1)c1ccc(SCCCCB(O)O)nc1 [Compound 10]
- fold drop in activity relative to compound 5 [1]: 18 fold

Compound: O=C(Nc1ccc(F)cc1)c1ccc(SCCc2ccccc2B(O)O)nc1 [Compound 11]
- fold drop in activity relative to compound 5 [1]: 10 fold

- mode of action (CXCR2): full antagonist
- remaining at 1 h, 1 μM [3]: > 90%
- remaining at 1 h, 1 μM [4]: > 90%
- Rat PK AUC Oral (Rat pharmacokinetics): <LLOQ
- plasma levels after oral gavage (Rat pharmacokinetics): < 20 nM
- solubility in aqueous systems [2]: insolubility in aqueous systems
Compound: O=C(Nc1ccc(F)cc1)c1ccc(SCc2cc(OC(F)(F)F)ccc2B(O)O)nc1 [Compound 6, 6-(2-boronic acid-5-trifluoromethoxy-benzylsulfanyl)-N-(4-fluoro-phenyl)-nicotinamide]
- PMN influx to the lungs (BALF) (Sprague-Dawley rats): significantly decreased PMN influx to the lungs to near undetectable levels; also recorded: potent inhibition of PMN recruitment; also recorded: potent inhibition of neutrophil influx
- macrophage influx (BALF) (Sprague-Dawley rats): significantly decreased

Compound: CC[C@@H](Nc1c(Nc2cccc(C(=O)N(C)C)c2O)c(=O)c1=O)c1ccc(C)o1 [navarixin]
- ozone inhalation-induced sputum PMN recruitment (healthy subjects): inhibited

Compound: O=C(Nc1ccc(F)cc1)c1ccc(SCc2cc(F)ccc2B(O)O)nc1 [Compound 15]
- activity in the PMN assay [1]: equipotent
